Screens from PubChem.
Sampled rows, rich in hits. Any-hit rate of the full collection: about 3.8%.
Measles CPE – protection of cells from measles virus | Measles virus-infected cells, CPE protection, absorbance | protection (pct of control), % at 4 µM | 1.5% of 140,000 active | AID 841; in the data active = protection mostly above about 24%, no sharp cut-off; inactive = mostly below about 26%
Yeast growth inh – chemicals that inhibit yeast BB579 growth in restrictive medium (lifespan-shortening candidates) | AID 804 | 0.51% of 140,000 active | S. cerevisiae BB579 growth, OD615, 48 h | inhibition, % at 10 µM;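 active = inhibition above a set limit, 3 SD over the mean compound inhibition, cut at about 44% in these data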
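System: Saccharomyces cerevisiae DeaD strain BB579, replicative lifespan model yeast | Buffer or medium: Restrictive glucose-based CSMM-D medium | Times: 4 h preincubation and 48 h exposure at 30 °C | Detection: OD615 turbidity measurement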
SDO1 yeast rescue – sdo1-depleted yeast growth rescue | S. cerevisiae sdo1-depleted JHY4D growth rescue, OD600 30 h; hits give high values; pdr5 snq2 efflux-pump mutant strain | z-score at 10 µM | 0.21% of 140,000 active;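 active = z-score above 3 at both the 24 hr and the 30 hr optical density reads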
RAM network inh – yeast RAM network inhibition. inhibition, % at 50 µM. S. cerevisiae dse1pr::URA3 reporter, 5-FOA growth OD615, 2 d; analog-sensitive cbk1-as2 kinase mutant strain. 1.8% of 190,000 active;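 active = inhibition above a set limit, 3 SD over mean compound inhibition, cut at about 8.4% in these data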;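 note: inhibition rescues growth on 5-FOA so higher OD means more RAM inhibition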
Yeast life ext – extends the lifespan of yeast; 0.68% of 130,000 active; AID 775; inhibition of the nicotinamide effect, % at 10 µM; S. cerevisiae growth with nicotinamide, OD615; deaD strain in restrictive glucose medium;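 active = inhibition above a set limit, placed 3 SD over the median of all compounds, cut at about 26% in these data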
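assay system = DeaD-strain S. cerevisiae | buffer or medium = restrictive glucose medium | reagent = 1.5 mM nicotinamide | compound = 10 µM single point, 0.25% DMSO | incubation = 48 h compound exposure at 30 °C, humidified | signal = OD615 measurement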
SDO1 rescue DR – SDO1-depleted yeast growth rescue confirmation; 44% of 440 active; OD recovery (concentration not given with the values); S. cerevisiae JHY4D (SDO1-depleted) growth rescue, OD600, 30 h; hits give high values; efflux-deficient strain, SNQ2 and PDR5 mutated; shares compounds with SDO1 yeast rescue;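 active = yeast growth recovered at 30 hours, either rising with dose fitted slope above 0.001 or with average optical density gain above 0.07, some results past the limit were not filed as active; inactive = growth falling with dose or no effect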
RAM efflux-def – RAM network inhibition, efflux-deficient strain | shares compounds with RAM network inh | S. cerevisiae efflux-deficient reporter strain, 5-FOA growth OD615, 2 days | max inhibition, % | 1,200 tested, under 10 active | AID 1305; call rule not given here
Hits are given with their value; 0 = inactive; - = no result given.

SMILES	Measles CPE	Yeast growth inh	SDO1 yeast rescue	RAM network inh	Yeast life ext	SDO1 rescue DR	others
CN1CCN(CC(O)COCCOc2ccc(Br)cc2)CC1 (stereo not given)	0	0	0	0	0	-
CCNc1nc(NC(C)CC)nc(Oc2ccc(OCC)nn2)n1 (stereo not given)	-	-	-	0	-	-
O=C(CC1S/C(=N/N=C/c2c[nH]c3ccccc23)NC1=O)Nc1ccccc1 (stereo not given)	0	0	3.9	0	0	0.085
CCOC(=O)c1cc(CC)sc1/N=C/C1C(=O)CCCC1=O	-	-	-	0	-	-
CCOC(=O)c1nnn(-c2nonc2N)c1CSc1nnc(N)s1	-	-	-	0	-	-
OC(CNCC1CCCO1)Cn1c2ccc(Cl)cc2c2cc(Cl)ccc21 (stereo not given)	0	0	0	0	0	-
Nc1c(N2CCOCC2)cc(Cl)c2nonc12	0	0	5.96	0	0	0
Cc1ccc(C(=O)/C=C/c2cn(CC(O)CN3CCOCC3)c3ccccc23)cc1 (stereo not given)	0	0	0	19.3	0	-	RAM efflux-def=0
COC(=O)c1ccc(C2c3c(oc4ccc(F)cc4c3=O)C(=O)N2CCO)cc1 (stereo not given)	0	0	0	0	0	0
O=C(Nc1ccc(S(=O)(=O)NCc2cccnc2)cc1)c1ccco1	0	0	0	0	0	0
N#Cc1cc2c(nc1SCC(=O)Nc1sc3c(c1C#N)CCC3)CCC2	0	0	0	0	0	0
CC(C)CNC(=O)NC1C(NC(=O)NCC(C)C)N(C)C(=O)N1C (stereo not given)	0	0	4.4	0	0	0.073
CC1=C(C)CC(C(=O)Nc2ccc3c(c2)OCO3)C(C(=O)O)C1 (stereo not given)	-	-	-	0	-	-
Cc1ccc(C(=O)N(Cc2ccc3c(c2)OCO3)Cc2nc3ccccc3c(=O)[nH]2)cc1	0	0	8.46	0	0	0.0905
Cn1nc(Oc2nc(N3CCOCC3)nc(N3CCOCC3)n2)ccc1=O	0	0	0	0	0	-
COCCCn1c(SCC(=O)N2CC(=O)Nc3ccccc32)nnc1-c1ccoc1C	0	0	11	0	0	0.084
COc1ccc2cc(-c3cc(C(=O)OCC(=O)NC4CCS(=O)(=O)C4)c4ccccc4n3)ccc2c1 (stereo not given)	0	0	0	0	0	-
O=C(C(=O)N1CCN(c2cccc(Cl)c2)CC1)c1c[nH]c2ccccc12	-	-	-	0	-	-
O=C(Nc1ccccc1N1CCOCC1)c1ccccc1NS(=O)(=O)c1ccc(F)cc1	0	0	0	0	0	-
CCc1ccc(S(=O)(=O)NCCc2csc(-c3cccnc3)n2)s1	0	0	4.4	0	0	0
Cc1cc(OC2CCCCC2)nc(-c2ccccc2O)n1	0	0	0	0	0	-
COc1ccc2c(-c3cc4ccc(OCc5ccc(F)cc5)cc4oc3=O)cc(=O)oc2c1	0	0	16	0	0	0
COc1cc2nc(C3CCC3)n(NC(=O)c3ccco3)c(=O)c2cc1OC	-	-	-	0	-	-
CC(=O)Oc1c(C)c(=O)n(C)c2ccccc12	0	0	0	0	0	-
CCOC(=O)C1CCCN(C(=O)Nc2cccc(Cl)c2)C1 (stereo not given)	0	0	0	0	0	0
SMILES	Measles CPE	Yeast growth inh	SDO1 yeast rescue	RAM network inh	Yeast life ext	SDO1 rescue DR	others
CNc1ccc(Br)cc(C(=O)/C=C/c2ccc(OC)cc2)c1=O	0	0	0	0	0	-
CC(C)NS(=O)(=O)c1ccc(NC(=O)C2CC3C=CC2C3)cc1 (stereo not given)	0	0	0	0	0	-
O=C(Nc1cc([N+](=O)[O-])ccc1Cl)C(Sc1ccccc1)c1ccccc1 (stereo not given)	0	0	11	0	0	0
O=C(CCCCCn1c(=S)[nH]c2ccc(N3CCOCC3)cc2c1=O)NCc1cccc(Cl)c1	-	-	-	0	-	-
CCN1CCN(CC(O)COCCOc2ccc(Br)cc2)CC1 (stereo not given)	0	0	6.9	0	0	0
CCOc1ncccc1C(=O)OCC(=O)Nc1ccc(-c2nc3ccc(C)cc3s2)cc1	0	0	0	0	0	0
Cn1c(=O)[nH]c(=O)c2c1nc(N1CCCC1)n2CCCSc1nnnn1-c1ccccc1	0	0	0	0	0	0
COc1ccccc1N=C(C)C1=C(O)CC(c2ccccc2)CC1=O (stereo not given)	-	-	-	0	-	-
COc1ccc(O)c(C(=O)c2cnn(-c3ccccn3)c2)c1	-	-	-	0	-	-
CCOC(=O)c1ccc(NC(=O)Nc2ccc3c4c(cccc24)C(=O)N3CC)cc1	0	0	0	18.4	0	-	RAM efflux-def=0
COc1ccc(CCN2C(=O)c3cccc4c(C(=O)N5CCCCC5)ccc(c34)C2=O)cc1OC	0	0	0	0	0	0
CC(=O)Nc1ccc(S(=O)(=O)NCC(=O)OC(C)c2ccccc2Cl)cc1 (stereo not given)	0	0	0	0	0	-
COc1cc(SC#N)ccc1N=Cc1c(C)[nH]n(-c2ccc(Cl)cc2)c1=O	0	0	0	0	0	-
Cc1cc(Br)cc(C)c1OCCCCN(C)C	0	0	0	0	0	-
CCc1ccc(S(=O)(=O)NCCc2csc(-c3ccccc3)n2)s1	0	0	4.3	8.5	0	0
CC(=O)Nc1ccc(OC(F)(F)C(F)F)c(NC(C)=O)c1	0	0	0	0	0	-
O=C(NC(=S)N(Cc1ccccc1)Cc1ccccc1)c1ccccc1F	0	0	0	11.9	0	-	RAM efflux-def=0
FC(F)(F)c1cccc(OCCN2CCN(Cc3ccccc3)CC2)c1	0	0	0	0	0	-
COC(=O)C1(C(=O)OC)NOC2C(=O)N(c3ccccc3)C(=O)C21 (stereo not given)	0	0	7.8	0	0	0.092
O=[N+]([O-])c1cc(S(=O)(=O)N2CCCC2)ccc1N/N=C/c1cccs1	0	0	0	0	0	0
CCn1c2ccccc2c2cc(NC(=O)c3cc(OC)c(OC)c(OC)c3)ccc21	0	0	0	12	0	-	RAM efflux-def=0
COc1ccc2c(c1)CCc1c(C(=O)NCCc3ccc(OC)c(OC)c3)noc1-2	0	0	0	14	0	0	RAM efflux-def=0
O=C(COc1ccc(Br)cc1CO)Nc1ccc(F)cc1	0	0	0	0	0	-
C/C(=N\OCC(=O)Nc1ccc(F)c(F)c1F)c1cc2ccccc2o1	0	0	0	0	0	-
Cc1ccc(S(=O)(=O)N2CCCCC2)cc1NC(=O)COC(=O)Cc1c(F)cccc1Cl	0	0	17	0	0	0.09
CCC(CC)NC(=O)CO/N=C/c1ccccc1OC(F)F	0	0	0	0	0	-
CN(C)c1ccc2c3c(ccc(N(C)C)c13)COC2	-	-	-	0	-	-
COC(=O)C1C(=O)OC(C)(C)C1C(C)C(=O)c1ccccc1 (stereo not given)	0	0	4.8	0	0	0
NS(=O)(=O)c1ccc(NC(=O)COC(=O)CCNC(=O)NC23CC4CC(CC(C4)C2)C3)cc1	0	0	0	0	0	-
